Measured values reported in paper PMC12234697 (Scientific Reports, 2025).
Read-outs that look alike come from different tables or passages of the source.

Assays:
[1] = Cell viability of HepG2.2.15.7 cells; assay type: cell-based; settings: human
In short: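 HepG2.2.15.7 cells (stable high-level HBV expression) seeded at 1.5 × 10^5 cells/well, grown overnight and PBS-washed. Fresh medium with compound (0.1, 0.3, 1, 3, 10, 30, 100 µM final; DMSO stocks) added for 48 h. Cell viability measured, n = 3; CC50 derived from the dose-response.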

[2] = tested on: LHBs protein and HBc protein; assay: Western blot analysis of intracellular HBV proteins; assay type: cell-based, hepatitis B virus; settings: HepG2.2.15.7 cells; hit compound 16 10 µM, 38 and 39 30 µM; n = 3
In short: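 Treated HepG2.2.15.7 cells were lysed in RIPA buffer and soluble protein was run on SDS-PAGE, then transferred to PVDF. Blots were blocked, then given primary antibodies (including rabbit polyclonal anti-HBc; β-actin as loading control) at 4 °C overnight and secondaries 1 h at room temperature. ECL detection; bands quantified by densitometry, n = 3.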

precore mRNA and pgRNA = assay: Measurement of intracellular HBV RNA by real-time PCR; assay type: cell-based, hepatitis B virus; settings: HepG2.2.15.7 cells; hit compound 16 10 µM, 38 and 39 30 µM; n = 3
In short: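 Total RNA from treated HepG2.2.15.7 cells was TRIzol-extracted and reverse-transcribed with DNase treatment. SYBR Green real-time PCR used primers PCP/BC1 for precore mRNA and PGP/BC1 for precore mRNA plus pgRNA, normalised to GAPDH. n = 3; Mann-Whitney U test, p < 0.05.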

[3] = no reference given; cited from earlier work
[4] = tested on: HBV-expressing HepG2.2.15.7 cells; assay type: cell-based; settings: Hepatitis B virus
In short: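 HBV-producing HepG2.2.15.7 cells (derived from HepG2.2.15) were exposed to test compound at 0.1, 0.3, 1, 3, 10, 30 and 100 µM, […]. Enveloped Dane particles in the supernatant were captured by anti-HBs immunoprecipitation, and HBV DNA was then quantified by real-time PCR with S-gene primers/probe. Cell viability was read in parallel, n = 3. IC50 and CC50 were derived from dose curves.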

## C=C[C@H]1C[N@@]2CC[C@H]1C[C@@H]2[C@@H](O)c1ccnc2ccc(OC)cc12 [Compound 39, quinidine]
[1]
  CC50 at 48 h: 131 µM
[2]
  HBc protein level (western blot): no significant differences
  LHBs protein level (western blot): no significant differences
Precore mRNA and pgRNA
  pgRNA level compared to a control: no significant difference
  precore mRNA level compared to a control: no significant difference
[3]
  effective blood concentration for arrhythmia: 2.3 to 5.0 µg/mL
[4]; HepG2.2.15.7, read-out: IC50 (HBV DNA after the immunoprecipitation)
  IC50: 18.6 µM
[4]; HepG2.2.15.7, read-out: IC50 against HBV expressed in µg/mL
  IC50: 2.8 µg/mL
